Only some compounds are listed: those with a hit (about 4.8% of all), similar ones and a draw of the others.
FLuc act counter: firefly luciferase counter-screen for stimulation assays; activation factor at 10 µM; ATPlite luciferase biochemical, luminescence, 10 min; 0 = ATP-free wells, 1 = DMSO control; 200,000 tested, under 10 active; P08659;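 active = luciferase activation factor, scaled between plate controls, of at least 2 with compound at 10 µM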
Target sequence (P08659 whole entry, looked up): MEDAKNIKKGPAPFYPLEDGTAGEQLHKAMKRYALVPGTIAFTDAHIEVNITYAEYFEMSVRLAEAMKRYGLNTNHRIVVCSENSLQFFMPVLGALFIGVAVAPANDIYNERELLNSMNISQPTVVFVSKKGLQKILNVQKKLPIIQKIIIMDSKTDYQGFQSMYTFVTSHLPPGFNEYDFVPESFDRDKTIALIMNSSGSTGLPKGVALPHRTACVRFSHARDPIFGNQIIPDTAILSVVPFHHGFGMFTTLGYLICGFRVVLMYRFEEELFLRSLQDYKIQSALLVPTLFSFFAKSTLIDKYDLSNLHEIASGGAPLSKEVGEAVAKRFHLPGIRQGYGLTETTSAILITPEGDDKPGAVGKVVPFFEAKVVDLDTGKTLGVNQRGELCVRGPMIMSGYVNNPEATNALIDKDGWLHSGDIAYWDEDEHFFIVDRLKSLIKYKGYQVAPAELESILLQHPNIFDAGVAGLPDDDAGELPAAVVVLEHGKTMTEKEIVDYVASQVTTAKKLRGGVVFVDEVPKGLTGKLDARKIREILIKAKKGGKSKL
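test system = cell-free luciferase reagent | medium = PBS as buffer for the ATP substrate | dosing = test compounds dosed from 2 mM stocks in 100% DMSO | incubation = 10 min at ambient temperature | detection = luminescence measurement of luciferase light output | benchmarks = low control with PBS replacing ATP, high control enzyme plus ATP without compound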
STAT1 activator: increases IFN-gamma driven STAT1 reporter signal. NIH 3T3 STAT1-luciferase reporter, luminescence; 100% = IFN-gamma alone, no compound. activation (% of control), % at 5.5 µM. 200,000 compounds, 2.6% hits. AID 932;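 active = activation above the screen-wide mean activation plus 3 SD, cut at about 130% in these data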
APP transl inh: APP translation inhibition; SH-SY5Y APP 5'UTR-luciferase reporter, luminescence; inhibition, % at 2 µM; 190,000 compounds, 0.82% hits; AID 1285;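 active = inhibition above a set limit, derived from the sample mean plus 3 SD, cut at about 45% in these data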
NF-kB neuron act: NF-kB expression increase, human neuronal cells; NF-kB reporter expression; hits give high values; fold change at 12.5 µM; 190,000 compounds, 1.6% hits; AID 1239; in the data active = fold change above about 3.3
FLuc inh counter: inhibits firefly luciferase, flagging false hits in luciferase inhibition screens | P08659 | ATPLite firefly luciferase biochemical luminescence, 10 min | inhibition, % at 10 µM | 200,000 compounds, 1.5% hits;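 active = inhibition above about 50% when tested at 10 µM, limit read from the data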
APP 5'UTR act: activates APP 5'UTR luciferase reporter; SH-SY5Y APP 5'UTR luciferase reporter, luminescence; zero percent = DMSO vehicle wells; activation, % at 2 µM; 190,000 compounds, 1% hits; AID 1276;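 active = activation above a set limit, based on mean plus 3 SD of controls, cut at about 140% in these data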
Each line names hits and unclear results; the compound was inactive in the other large screens.

CC(C)(C)NC(=O)NC(=O)COc1ccccc1C#N	STAT1 activator 140, APP 5'UTR act 187
Cc1ccc(NC(=O)c2cc(-c3ccco3)on2)cc1	none
c1ccc(-n2cnc3cc(NCc4ccccn4)ccc32)cc1	STAT1 activator 130.9
Cc1cc(C)cc(-n2c(C)cc(C(=O)CSc3nnnn3C)c2C)c1	none
Cn1cc(C(=O)N/N=C/c2c(O)ccc3ccccc23)ccc1=O	APP transl inh 50.5
Cc1cc(C)cc(-n2c(C)cc(/C=N/NC(=O)CN(c3c(C)cccc3C)S(C)(=O)=O)c2C)c1	APP transl inh 90
c1ccc(-n2ncc3c(NCCCN4CCOCC4)ncnc32)cc1	none
CCn1cc(S(=O)(=O)CC(=O)Nc2ccc(OC)cc2)c2ccccc21	none
CCOC(=O)/C(N)=C/c1ncc(C(F)(F)F)cc1Cl	none
CC(C)OC(=O)CC(=O)CSc1nc2c(cc1C#N)CCCCC2	NF-kB neuron act 4.3
Cc1nnc(N/N=C/c2cccc(OCc3ccc(Cl)c(Cl)c3)c2)n1N	STAT1 activator 140
CCOC(=O)Cc1csc(NC(=S)NC(=O)c2cccc([N+](=O)[O-])c2)n1	none
Cn1ccnc1SCc1cn2ccccc2n1	STAT1 activator 143.6, APP 5'UTR act 241.5
COc1cc(OC)cc(C(=O)NCCCN2CCN(CCCNC(=O)c3cc(OC)cc(OC)c3)CC2)c1	none
O=C(/C=C/c1c[nH]c2ccccc12)c1ccccc1	STAT1 activator 135.8, NF-kB neuron act 9.87
C=CCN(C(=O)CSC1=NC(=O)CN1C(C)=O)c1nc(C)c(-c2ccccc2)s1	none
COc1ccc(N2CCN(Cc3nc4c(c(=O)[nH]c(=O)n4C)n3CC(C)=O)CC2)cc1	none
COc1cc(NC(=O)CCCc2c[nH]c3ccccc23)cc(OC)c1	none
COc1cc(/C=N/NC(=O)c2ccoc2C)cc(OC)c1O	STAT1 activator 134.6
O=C(COc1ccccc1Cl)Nc1cnn(Cc2ccccc2)c1	none
NC(=O)C1CCN(S(=O)(=O)Cc2ccccc2Cl)CC1	none
CCOc1ccc(/C=C/C(=O)Nc2cccc(C(C)=O)c2)cc1	STAT1 activator 135.5, FLuc inh counter 63.6
COc1ccc(S(=O)(=O)N2c3cc(Cl)ccc3Oc3nc4ccccc4nc32)cc1	NF-kB neuron act 3.6
CCCC(=O)NCCc1ccc(S(N)(=O)=O)cc1	none
COc1ccc(C(=O)/C=C/Nc2ccc([N+](=O)[O-])cc2)cc1	STAT1 activator 132
CCOC(=O)c1cnc2ccccc2c1Nc1cccc(C(=O)O)c1	FLuc inh counter 86
Cn1c(NC(=O)Cc2cccc3ccccc23)cc(=O)n(C)c1=O	none
Cc1cc(-c2nc3ncccc3o2)ccc1N	STAT1 activator 138.6
O=C(NCCc1cccs1)c1cccs1	STAT1 activator 134
CC/C(=N\NC(=O)c1cc(C)nc2ccccc12)c1ccc(C)s1	APP transl inh 76.5
O=C(CC(Nc1ccccc1)c1ccc(F)cc1)c1ccccc1 (stereo not given)	none
Cc1cccc(OCCCC(=O)Nc2ccc(Br)cc2)c1	none
O=C(Nc1ccccc1)C1=C(c2ccccc2)S(=O)(=O)CCS1(=O)=O	APP transl inh 87.0
CC1=NN(C(N)=S)C(=O)C1N=Nc1ccc(C)cc1C (stereo not given)	STAT1 activator 137
Cc1ccccc1NC(=O)c1onc2c1CCCC2	STAT1 activator 142, NF-kB neuron act 3.6, FLuc inh counter 63
c1ccn2cc(CSC3=NCCS3)nc2c1	STAT1 activator 129.7
COc1ccc(C(=O)/C=C/Nc2ccc(S(=O)(=O)Nc3cccc(C(C)=O)c3)cc2)cc1	none
Cc1cc(C)nc(SCc2nc(N)nc(-c3ccccc3O)n2)n1	none
CCOC(CNc1c([N+](=O)[O-])c(=O)n(C)c(=O)n1C)OCC	none
Cc1[nH]nc2c1/C(=N\O)CCC2	none
O=C(NCc1ccccc1)NCc1cccs1	none
CCc1cc2ccc(C)cc2nc1SCC(=O)Nc1cc(C)on1	none

From PubChem
